Reference: ChEMBL document CHEMBL5149972, “Novel Antimalarial Tetrazoles and Amides Active against the Hemoglobin Degradation Pathway in Plasmodium falciparum” (J Med Chem, 2021)
pEC50, pIC50: −log10 of the molar value. Converted amounts (≈) assume the structure as drawn. The source made the active and inactive calls. The rule behind the calls is not given here.

Experiments:
Plasmodium falciparum [1] = test: Antiplasmodial activity against asexual blood stage Plasmodium falciparum 3D7 infected in human RBC assessed as parasite growth inhibition incubated for 72 hrs by SYBR Green dye based fluorescence assay; assay type: functional, organism-based
Summary of the method: (§1)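 Blood-stage cultures at 2% hematocrit, human O+ RBCs, RPMI 1640 + 25 mM HEPES, 0.5% Albumax-I, 23 mM bicarbonate, 92 μM hypoxanthine. Start at 0.5% parasitemia; 72 h at 37°C, 5% CO₂; freeze-thaw, then SYBR Green in saponin/Triton lysis buffer, 4 h RT dark; fluorescence ex 485/em 535 nm. 10-point curves, technical duplicates or triplicates, final 0.5% DMSO; four-parameter fit gives EC₅₀; mean ± std dev of biological replicates.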

Plasmodium falciparum [2] = test: Antiplasmodial activity against drug resistant Plasmodium falciparum Dd2 infected in human RBC assessed as parasite growth inhibition incubated for 72 hrs by SYBR Green dye based fluorescence assay; assay type: functional, organism-based; summary of the method: as §1
HepG2 = test: (§2) Cytotoxicity against human HepG2 cells assessed as reduction in cell viability incubated for 72 hrs by CellTiter-Glo assay; assay type: toxicity, cell-based; settings: hepg2, 72 h
[3] = Kinetic solubility of compound in PBS at pH 2 by HPLC analysis; assay type: physicochemical; settings: read-out: Kinetic_solubility
[4] = Kinetic solubility of compound in PBS at pH 6.5 by HPLC analysis; assay type: physicochemical; settings: read-out: Kinetic_solubility
[5] = Metabolic stability in human liver microsomes assessed as intrinsic clearance per mg of protein at 1 uM incubated for 60 mins presence of NADPH regenerating buffer system by LC-MS analysis; assay type: ADME, Microsome; settings: 1 h
Hemozoin = test: Inhibition of Beta-hematin assessed as bis-pyridyl-Fe(III)PPIX complex formation incubated for 5 hrs by NP40 detergent-mediated colorimetric assay
[6] = as §2; assay type: toxicity, cell-based; settings: HepG2 cells
Plasmodium falciparum [7] = test: Antiplasmodial activity against Plasmodium falciparum NF54 expressing transgenic luciferase assessed as parasite kill rate at trophozoite stage incubated for 6 hrs by bioluminescence relative rate of kill (BRRoK) assay; assay type: functional, organism-based; settings: RBC
Plasmodium falciparum [8] = test: Antiplasmodial activity against Plasmodium falciparum NF54 expressing transgenic luciferase assessed as parasite kill rate at trophozoite stage incubated for 72 hrs by bioluminescence relative rate of kill (BRRoK) assay; assay type: functional, organism-based; settings: RBC
Plasmodium falciparum [9] = test: Antiplasmodial activity against Plasmodium falciparum 3D7 infected in human RBC assessed as parasite growth inhibition incubated for 48 hrs by 3H-hypoxanthine incorporation assay; assay type: functional, organism-based; settings: 3D7, Erythrocyte
[10] = Plasmodium falciparum, 3D7, Erythrocyte, 72 h
[11] = Plasmodium falciparum, Dd2, Erythrocyte, 72 h

Row | Compound | pEC50 (Plasmodium falciparum [1]; [10]) | pEC50 (Plasmodium falciparum [2]; [11]) | CC50 (HepG2) | also measured
1 | CCCN(C(c1cncnc1)c1nnnn1-c1ccccc1C)C1(c2cccc(C(F)(F)F)c2)CC1 (racemic) | 6.51 | 6.28 | – | –
2 | CCCN(C(c1cccnc1)c1nnnn1-c1ccccc1C)C1(c2cccc(C(F)(F)F)c2)CC1 (racemic) | 6.64 | 6.39 | 10 µM | –
3 | COc1ccc(Br)cc1CN(C)C(c1ccccc1)c1nnnn1-c1ccccc1C (single isomer, unassigned; (-)) | – | – | – | pEC50 (Plasmodium falciparum [1]; rbc): 5.36; pEC50 (Plasmodium falciparum [2]; rbc): 5.40
4 | O=C(C(c1cccnc1)N(Cc1cccc(C(F)(F)F)c1)C1CC1)N1CCCCC1 (racemic) | 5.74 | 5.38 | > 20 µM | solubility kinetic [3]: > 100 µg/mL; solubility kinetic [4]: 25 µg/mL (≈ 59.9 µM); CLH [5]: 244 µL/min/mg
5 | Cc1cc(Nc2ccc3ccccc3c2)n2ncnc2n1 | – | – | – | pIC50 (Hemozoin): < 3.00
6 | Cc1ccccc1-n1nnnc1C(c1cncnc1)N(Cc1cc(F)cc(C(F)(F)F)c1)C1CC1 (racemic) | 6.43 | – | – | CC50 at 72 h [6]: 36 µM; pEC50 (Plasmodium falciparum [2]; rbc): 5.92
7 | O[C@@H](c1cc(C(F)(F)F)nc2c(C(F)(F)F)cccc12)[C@H]1CCCCN1 [(S,R)-MEFLOQUINE] | – | – | – | pIC50 (Hemozoin): 4.22
8 | Cc1ccccc1-n1nnnc1C(c1cncnc1)N(Cc1cccc(C(F)(F)F)c1F)C1CC1 (racemic) | 6.33 | 6.15 | – | –
9 | Cc1ccccc1N(C)C(=O)C(c1cccnc1)N(Cc1cccc(C(F)(F)F)c1)C1CC1 (racemic) | 6.47 | 6.23 | > 30 µM | solubility kinetic [3]: > 100 µg/mL; solubility kinetic [4]: 6.3 µg/mL (≈ 13.9 µM); CLH [5]: 781 µL/min/mg
10 | COc1ccc(Br)cc1CN(C)C(c1ccccc1)c1nnnn1-c1ccccc1C (racemic) | – | 5.27 | > 30 µM | pEC50 (Plasmodium falciparum [1]; rbc): 5.46; pIC50 (Hemozoin): < 3.00
11 | CN(Cc1cc(C(F)(F)F)ccc1F)C(c1cccnc1)c1nnnn1C1CCCCC1 (racemic) | 5.77 | 5.59 | – | –
12 | Cc1ncc(C(C(=O)N(C)c2ccccc2C)N(Cc2cccc(C(F)(F)F)c2)C2CC2)cn1 (racemic) | 5.12 | 5.11 | > 30 µM | –
13 | C[C@H]1[C@H](OC(=O)CCC(=O)O)O[C@@H]2O[C@@]3(C)CC[C@H]4[C@H](C)CC[C@@H]1[C@@]24OO3 [ARTESUNATE] | – | – | – | pIC50 (Hemozoin): < 3.00
14 | CCC(C(=O)Nc1cccc(Cl)c1)N1C(=O)C(C)N=C(c2ccccc2)c2ccccc21 (stereo unspecified) | 6.51 | – | – | Activity (Plasmodium falciparum [7]): Active; CC50 at 72 h [6]: > 30 µM; Activity (Plasmodium falciparum [8]): Active
15 | O=C1C(O)=C([C@H]2CC[C@H](c3ccc(Cl)cc3)CC2)C(=O)c2ccccc21 [ATOVAQUONE] | 8.89 | – | – | Activity (Plasmodium falciparum [7]): Active; CC50 at 72 h [6]: > 30 µM; Activity (Plasmodium falciparum [8]): Active; pEC50 (Plasmodium falciparum [9]): 9.00
16 | C[C@@H]1CC[C@H]2[C@@H](C)C(=O)O[C@@H]3O[C@@]4(C)CC[C@@H]1[C@]32OO4 [ARTEMISININ] | 7.89 | – | – | Activity (Plasmodium falciparum [7]): Active; CC50 at 72 h [6]: > 30 µM; Activity (Plasmodium falciparum [8]): Active; pEC50 (Plasmodium falciparum [9]): 7.52
17 | Cc1ccccc1N(C)C(=O)C(c1cncnc1)N(Cc1cccc(OC(F)(F)F)c1)C1CC1 (racemic) | 6.62 | 6.23 | > 30 µM | –
18 | Cc1ccccc1N(C)C(=O)C(c1cncnc1)N(Cc1cccc(C(F)(F)F)c1)C1CC1 (racemic) | 6.40 | 6.10 | > 30 µM | solubility kinetic [3]: 11 µg/mL (≈ 24.2 µM); solubility kinetic [4]: > 45 µg/mL; CLH [5]: 531 µL/min/mg
19 | COc1ncnc(NS(=O)(=O)c2ccc(N)cc2)c1OC [SULFADOXINE] | – | – | – | pIC50 (Hemozoin): < 3.00
20 | COc1ccc(C(F)(F)F)cc1CN(C)C(c1cccnc1)c1nnnn1-c1ccccc1C (single isomer, unassigned; (+)) | – | – | – | pEC50 (Plasmodium falciparum [1]; rbc): 5.82; pEC50 (Plasmodium falciparum [2]; rbc): 5.60
21 | COc1ccc(C(F)(F)F)cc1CN(C)C(c1cccnc1)c1nnnn1-c1ccccc1C (racemic) | 5.89 | – | – | pEC50 (Plasmodium falciparum [2]; rbc): 5.43
22 | Cc1ccccc1-n1nnnc1C(C1CC1)N(Cc1cccc(C(F)(F)F)c1)C1CC1 (racemic) | 5.33 | 5.49 | – | –
23 | Cc1ccccc1N(C)C(=O)C(c1cccnc1)N(Cc1cccc(SC(F)(F)F)c1)C1CC1 (racemic) | 6.51 | 6.41 | > 30 µM | –

Row | Compound | pEC50 (Plasmodium falciparum [1]; [10]) | pEC50 (Plasmodium falciparum [2]; [11]) | CC50 (HepG2) | also measured
24 | C[C@H]1c2cccc(O)c2C(=O)C2=C(O)[C@]3(O)C(=O)C(C(N)=O)=C(O)[C@@H](N(C)C)[C@@H]3[C@@H](O)[C@@H]21 [DOXYCYCLINE] | – | – | – | pIC50 (Hemozoin): < 3.00
25 | Cc1ccccc1-n1nnnc1C(c1cncnc1)N(Cc1ccc(F)c(C(F)(F)F)c1)C1CC1 (racemic) | 6.33 | 6.17 | – | –
26 | CCN(CC)Cc1cc(Nc2ccnc3cc(Cl)ccc23)ccc1O [AMODIAQUINE] | – | – | – | pIC50 (Hemozoin): 5.07
27 | Cc1ccccc1-n1nnnc1C(c1cccnc1)N(C)Cc1cc(C(F)(F)F)ccc1F (racemic) | 6.00 | 5.60 | – | –
28 | CN(C(=O)C(c1cncnc1)N(Cc1cccc(C(F)(F)F)c1)C1CC1)c1ccccc1 (racemic) | 6.14 | 5.70 | > 30 µM | –
29 | FC(F)(F)c1cccc(CN(C2CC2)C(c2cccnc2)c2nnnn2C2CC2)c1 (racemic) | 5.82 | 5.52 | – | –
30 | CCc1ccccc1N(C)C(=O)C(c1cncnc1)N(Cc1cccc(C(F)(F)F)c1)C1CC1 (racemic) | 6.62 | 6.24 | > 25 µM | –
31 | Cc1cc(Nc2ccc(S(F)(F)(F)(F)F)cc2)n2nc(C(C)(F)F)nc2n1 [DSM-265] | 8.30 | – | – | Activity (Plasmodium falciparum [7]): Active; CC50 at 72 h [6]: > 30 µM; Activity (Plasmodium falciparum [8]): Active
32 | COc1ccc(C(F)(F)F)cc1CN(C)C(c1ccccc1)c1nnnn1-c1ccccc1C (racemic) | 5.77 | 5.43 | – | –
33 | Cc1ncccc1C(c1nnnn1C1CC1)N(C1CC1)C1(c2cccc(C(F)(F)F)c2)CC1 (racemic) | 4.85 | 4.80 | > 30 µM | –
34 | COc1ccc2nc3cc(Cl)ccc3c(Nc3cc(CN4CCCC4)c(O)c(CN4CCCC4)c3)c2n1 [PYRONARIDINE] | – | – | – | pIC50 (Hemozoin): 5.66
35 | CCc1ccccc1N(C)C(=O)C(c1cccnc1)N(Cc1cccc(C(F)(F)F)c1)C1CC1 (racemic) | 6.72 | 6.32 | > 20 µM | –
36 | COc1ccc(C(F)(F)F)cc1CN(C)C(c1cccnc1)c1nnnn1-c1ccccc1C (single isomer, unassigned; (-)) | – | – | – | pEC50 (Plasmodium falciparum [2]; rbc): 5.77
37 | COc1ccc(C(F)(F)F)cc1CN(C1CC1)C(c1cccnc1)c1nnnn1-c1ccccc1C (racemic) | 6.31 | 6.32 | – | solubility kinetic [3]: 12.5 µg/mL (≈ 25.3 µM); solubility kinetic [4]: 1.6 µg/mL (≈ 3.24 µM); CLH [5]: 154 µL/min/mg
38 | Cc1ccccc1N(C)C(=O)C(c1cncnc1)N(Cc1cccc(SC(F)(F)F)c1)C1CC1 (racemic) | 6.59 | 6.00 | > 30 µM | –
39 | COc1ccccc1CN(C)C(c1ccccc1)c1nnnn1-c1ccccc1C (racemic) | 5.01 | 5.00 | – | –
40 | Cc1ccccc1-n1nnnc1C(c1cncnc1)N(Cc1cc(F)cc(C(F)(F)F)c1)C1CC1 (single isomer, unassigned; (-)) | – | – | > 30 µM | pEC50 (Plasmodium falciparum [1]; rbc): 6.38; pEC50 (Plasmodium falciparum [2]; rbc): 5.59
41 | CC(=O)c1ccc(NC(=O)c2ccc(NC(=O)C3COc4ccccc4O3)cc2)cc1 (stereo unspecified) | 6.15 | – | – | Activity (Plasmodium falciparum [7]): Active; CC50 at 72 h [6]: > 30 µM; Activity (Plasmodium falciparum [8]): Active
42 | COc1ccc(Br)cc1CN(C)C(c1ccccc1)c1nnnn1-c1ccccc1C (single isomer, unassigned; (+)) | – | – | – | pEC50 (Plasmodium falciparum [1]; rbc): 5.82; pEC50 (Plasmodium falciparum [2]; rbc): 5.52
43 | Cc1ccccc1-n1nnnc1C(c1cncnc1)N(Cc1cc(F)cc(C(F)(F)F)c1)C1CC1 (single isomer, unassigned; (+)) | – | – | – | pEC50 (Plasmodium falciparum [1]; rbc): 6.46; pEC50 (Plasmodium falciparum [2]; rbc): 5.60
44 | CCCN(C(C(=O)N(C)c1ccccc1C)c1cccnc1)C1(c2cccc(C(F)(F)F)c2)CC1 (racemic) | 6.68 | 6.48 | > 15 µM | –
45 | Cc1ccccc1N(C)C(=O)C(c1cccnc1)N(Cc1cccc(OC(F)(F)F)c1)C1CC1 (racemic) | 6.49 | 6.28 | > 30 µM | –
46 | Cc1ccccc1-n1nnnc1C(c1cccnc1)N(Cc1cc(C(F)(F)F)ccc1F)C1CC1 (racemic) | 6.22 | 6.17 | – | –
